Test results reported in ChEMBL document CHEMBL3734701, “Synthesis and antibacterial activity of 4″-O-(trans-β-arylacrylamido)carbamoyl azithromycin analogs” (2015).
Values after ≈ are worked out from the molar mass of the structure shown.

Columns and labels:
Assay type in all cases: functional
Staphylococcus aureus [1] = assay: Antibacterial activity against erythromycin-susceptible Staphylococcus aureus ATCC 25923 by broth microdilution method
Procedure, shortened: (§1)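 Broth microdilution MIC following the NCCL-recommended method. Panel of sensitive and resistant Gram-positive strains: S. pyogenes S2 (erythromycin-susceptible clinical isolate), S. aureus ATCC25923 and S. pneumoniae ATCC49619 (erythromycin-susceptible). Azithromycin and clarithromycin were run alongside as references.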

Streptococcus pneumoniae [2] = assay: Antibacterial activity against erythromycin-susceptible Streptococcus pneumoniae ATCC 49619 by broth microdilution method; procedure, shortened: as §1
Streptococcus pyogenes [3] = assay: Antibacterial activity against clinically isolated erythromycin-susceptible Streptococcus pyogenes S2 by broth microdilution method; procedure, shortened: as §1
Staphylococcus aureus [4] = assay: Antibacterial activity against clinically isolated penicillin-resistant Staphylococcus aureus by broth microdilution method
Procedure, shortened: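 Clinical penicillin-resistant S. aureus isolate, not further characterized, tested in a Gram-positive panel. MIC was measured by broth microdilution following NCCL recommendations, with azithromycin and clarithromycin as references.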

Staphylococcus aureus [5] = assay: Antibacterial activity against methicillin-susceptible Staphylococcus aureus ATCC 29213 by broth microdilution method
Procedure, shortened: (§2)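 MICs measured in vitro by broth microdilution following NCCL recommendations, against a Gram-positive panel of sensitive and resistant strains. Azithromycin and clarithromycin were tested alongside as references.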

Streptococcus pneumoniae [6] = assay: Antibacterial activity against erythromycin-resistant Streptococcus pneumoniae B1 expressing ermB gene by broth microdilution method; procedure, shortened: as §2
Streptococcus pneumoniae [7] = assay: Antibacterial activity against erythromycin-resistant Streptococcus pneumoniae A22072 expressing mefA gene by broth microdilution method; procedure, shortened: as §2
Streptococcus pneumoniae [8] = assay: Antibacterial activity against erythromycin-resistant Streptococcus pneumoniae AB11 expressing ermB and mefA genes by broth microdilution method; procedure, shortened: as §2
Streptococcus pyogenes [9] = assay: Antibacterial activity against clinically isolated erythromycin-resistant Streptococcus pyogenes R2 by broth microdilution method; procedure, shortened: as §2
Streptococcus pneumoniae [10] = assay: Potency index, ratio of EMA MIC to test compound MIC for erythromycin-resistant Streptococcus pneumoniae B1 expressing ermB gene
Streptococcus pneumoniae [11] = assay: Potency index, ratio of AZM MIC to test compound MIC for erythromycin-resistant Streptococcus pneumoniae B1 expressing ermB gene
Streptococcus pyogenes [12] = assay: Potency index, ratio of EMA MIC to test compound MIC for clinically isolated erythromycin-resistant Streptococcus pyogenes R2
Streptococcus pyogenes [13] = assay: Potency index, ratio of AZM MIC to test compound MIC for clinically isolated erythromycin-resistant Streptococcus pyogenes R2
Streptococcus pneumoniae [14] = assay: Potency index, ratio of EMA MIC to test compound MIC for erythromycin-resistant Streptococcus pneumoniae A22072 expressing mefA gene
Streptococcus pneumoniae [15] = assay: Potency index, ratio of AZM MIC to test compound MIC for erythromycin-resistant Streptococcus pneumoniae A22072 expressing mefA gene

## CC[C@@H]1OC(=O)[C@H](C)[C@@H](O[C@H]2C[C@@](C)(OC)[C@@H](OC(=O)NNC(=O)/C=C/c3cccs3)[C@H](C)O2)[C@@H](C)[C@@H](O[C@@H]2O[C@H](C)C[C@H](N(C)C)[C@H]2O)[C@](C)(O)C[C@@H](C)CN(C)[C@H](C)[C@@H](OC(=O)NCc2ccc(OC)cc2)[C@]1(C)O
Staphylococcus aureus [1]
  MIC: 0.5 µg/mL (≈ 0.452 µM)
Streptococcus pneumoniae [2]
  MIC: 0.25 µg/mL (≈ 0.226 µM)
Streptococcus pyogenes [3]
  MIC: 0.25 µg/mL (≈ 0.226 µM)
Staphylococcus aureus [4]
  MIC: 2 µg/mL (≈ 1.81 µM)
Staphylococcus aureus [5]
  MIC: 1 µg/mL (≈ 0.904 µM)
Streptococcus pneumoniae [6]
  MIC: 0.5 µg/mL (≈ 0.452 µM)
Streptococcus pneumoniae [7]
  MIC: 0.03 µg/mL (≈ 0.0271 µM)
Streptococcus pneumoniae [8]
  MIC: 1 µg/mL (≈ 0.904 µM)
Streptococcus pyogenes [9]
  MIC: 32 µg/mL (≈ 28.9 µM)
Streptococcus pneumoniae [10]
  Ratio: 256
Streptococcus pneumoniae [11]
  Ratio: 256

## CC[C@H]1OC(=O)[C@@H](C)[C@H](O[C@@H]2C[C@](C)(OC)[C@H](OC(=O)NNC(=O)/C=C/c3ccc(Cl)cc3)[C@@H](C)O2)[C@H](C)[C@H](O[C@H]2O[C@@H](C)C[C@@H](N(C)C)[C@@H]2O)[C@@](C)(O)C[C@H](C)CN(C)[C@@H](C)[C@H](OC(=O)NCc2ccc(OC)cc2)[C@@]1(C)O
Staphylococcus aureus [1]
  MIC: 0.5 µg/mL (≈ 0.441 µM)
Streptococcus pneumoniae [2]
  MIC: 0.5 µg/mL (≈ 0.441 µM)
Streptococcus pyogenes [3]
  MIC: 0.5 µg/mL (≈ 0.441 µM)
Staphylococcus aureus [4]
  MIC: 2 µg/mL (≈ 1.76 µM)
Staphylococcus aureus [5]
  MIC: 2 µg/mL (≈ 1.76 µM)
Streptococcus pneumoniae [6]
  MIC: 0.25 µg/mL (≈ 0.22 µM)
Streptococcus pneumoniae [7]
  MIC: 0.12 µg/mL (≈ 0.106 µM)
Streptococcus pneumoniae [8]
  MIC: 1 µg/mL (≈ 0.881 µM)
Streptococcus pyogenes [9]
  MIC: 4 µg/mL (≈ 3.52 µM)
Streptococcus pneumoniae [10]
  Ratio: 512
Streptococcus pneumoniae [11]
  Ratio: 512
Streptococcus pyogenes [12]
  Ratio: 32
Streptococcus pyogenes [13]
  Ratio: 32

## CC[C@H]1OC(=O)[C@@H](C)[C@H](O[C@H]2C[C@@](C)(OC)[C@@H](OC(=O)NNC(=O)/C=C/c3cccs3)[C@H](C)O2)[C@@H](C)[C@H](O[C@H]2O[C@@H](C)C[C@@H](N(C)C)[C@@H]2O)[C@@](C)(O)C[C@H](C)CN(C)[C@@H](C)[C@@H]2OC(=O)O[C@@]12C
Staphylococcus aureus [1]
  MIC: 32 µg/mL (≈ 33 µM)
Streptococcus pneumoniae [2]
  MIC: 8 µg/mL (≈ 8.25 µM)
Streptococcus pyogenes [3]
  MIC: 0.25 µg/mL (≈ 0.258 µM)
Staphylococcus aureus [4]
  MIC: 64 µg/mL (≈ 66 µM)
Staphylococcus aureus [5]
  MIC: 64 µg/mL (≈ 66 µM)
Streptococcus pneumoniae [6]
  MIC: 2 µg/mL (≈ 2.06 µM)
Streptococcus pneumoniae [7]
  MIC: 0.015 µg/mL (≈ 0.0155 µM)
Streptococcus pneumoniae [8]
  MIC: 4 µg/mL (≈ 4.13 µM)
Streptococcus pyogenes [9]
  MIC: ≥ 128 µg/mL
Streptococcus pneumoniae [14]
  Ratio: 512
Streptococcus pneumoniae [15]
  Ratio: 256

## CC[C@H]1OC(=O)[C@@H](C)[C@H](O[C@@H]2C[C@](C)(OC)[C@H](OC(=O)NNC(=O)/C=C/c3ccc(Br)cc3)[C@@H](C)O2)[C@H](C)[C@H](O[C@H]2O[C@@H](C)C[C@@H](N(C)C)[C@@H]2O)[C@@](C)(O)C[C@H](C)CN(C)[C@@H](C)[C@H](OC(=O)NCc2ccc(OC)cc2)[C@@]1(C)O
Staphylococcus aureus [1]
  MIC: 1 µg/mL (≈ 0.848 µM)
Streptococcus pneumoniae [2]
  MIC: 0.25 µg/mL (≈ 0.212 µM)
Streptococcus pyogenes [3]
  MIC: 0.5 µg/mL (≈ 0.424 µM)
Staphylococcus aureus [4]
  MIC: 2 µg/mL (≈ 1.7 µM)
Staphylococcus aureus [5]
  MIC: 2 µg/mL (≈ 1.7 µM)
Streptococcus pneumoniae [6]
  MIC: 0.5 µg/mL (≈ 0.424 µM)
Streptococcus pneumoniae [7]
  MIC: 0.25 µg/mL (≈ 0.212 µM)
Streptococcus pneumoniae [8]
  MIC: 1 µg/mL (≈ 0.848 µM)
Streptococcus pyogenes [9]
  MIC: 16 µg/mL (≈ 13.6 µM)
Streptococcus pneumoniae [10]
  Ratio: 256
Streptococcus pneumoniae [11]
  Ratio: 256

## CC[C@H]1OC(=O)[C@H](C)[C@@H](O[C@H]2C[C@@](C)(OC)[C@@H](O)[C@H](C)O2)[C@H](C)[C@@H](O[C@@H]2O[C@H](C)C[C@H](N(C)C)[C@H]2O)[C@](C)(O)C[C@@H](C)C(=O)[C@H](C)[C@@H](O)[C@]1(C)O [ERYTHROMYCIN]
Staphylococcus aureus [1]
  MIC: 0.06 µg/mL (≈ 0.0818 µM)
Streptococcus pneumoniae [2]
  MIC: 0.03 µg/mL (≈ 0.0409 µM)
Streptococcus pyogenes [3]
  MIC: 0.12 µg/mL (≈ 0.164 µM)
Staphylococcus aureus [4]
  MIC: 0.25 µg/mL (≈ 0.341 µM)
Staphylococcus aureus [5]
  MIC: 0.12 µg/mL (≈ 0.164 µM)
Streptococcus pneumoniae [6]
  MIC: > 128 µg/mL
Streptococcus pneumoniae [7]
  MIC: 8 µg/mL (≈ 10.9 µM)
Streptococcus pneumoniae [8]
  MIC: 256 µg/mL (≈ 349 µM)
Streptococcus pyogenes [9]
  MIC: ≥ 128 µg/mL
